Laboratory results: ChEMBL document CHEMBL2016524, “Synthesis and in vitro anticancer and antitubercular activity of diarylpyrazole ligated dihydropyrimidines possessing lipophilic carbamoyl group” (2012)
In brackets after ≈: the same amount, converted by molar mass.

Legend:
Type in all cases: functional
MCF7 [1] = assay: Growth inhibition of human MCF7 cells after 24 hrs by SRB assay; details: MCF7, 24 h
Outline: (§1)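 Human breast cancer MCF-7 cells were exposed to each compound at four doses (1 × 10^-7, 10^-6, 10^-5 and 10^-4 M) and growth was read by sulforhodamine B assay. Values are % control growth, with negative numbers meaning cell kill. GI50 is the concentration giving 50% inhibition of cell growth. Positive controls were included, and each experiment was done three times.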

[2] = tested on: Mycobacterium tuberculosis; assay: Antitubercular activity against Mycobacterium tuberculosis H37Rv after 5 days by microplate Alamar blue assay; details: 120 h
Outline: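 MIC read by resazurin (Alamar Blue) microplate assay after 5 days of incubation at 37 °C. Run in duplicate each time, repeated twice, and MIC confirmed in a BacT/ALERT MP mycobacterial detection system.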

MCF7 [3] = assay: Growth inhibition of human MCF7 cells at 10 uM after 24 hrs by SRB assay; details: MCF7, 24 h, read-out: GI; outline: as §1
MCF7 [4] = assay: Growth inhibition of human MCF7 cells at 100 uM after 24 hrs by SRB assay; details: MCF7, 24 h, read-out: GI; outline: as §1
MCF7 [5] = assay: Growth inhibition of human MCF7 cells at 1 uM after 24 hrs by SRB assay; details: MCF7, 24 h, read-out: GI; outline: as §1
MCF7 [6] = assay: Growth inhibition of human MCF7 cells at 0.1 uM after 24 hrs by SRB assay; details: MCF7, 24 h, read-out: GI; outline: as §1

SMILES	GI50 (MCF7 [1])	MIC [2]	inhibition of growth at 10 µM (MCF7 [3])	inhibition of growth at 100 µM (MCF7 [4])	inhibition of growth at 1 µM (MCF7 [5])	inhibition of growth at 0.1 µM (MCF7 [6])
CCOC(=O)C1=C(C)NC(=S)NC1c1cn(-c2ccccc2)nc1-c1ccccc1 (stereo unspecified)	42 µM	32 µg/mL (≈ 76.5 µM)	30.4%	-12%		
CC1=C(C(=O)Nc2ccc(Cl)cc2)C(c2cn(-c3ccccc3)nc2-c2ccc(Cl)cc2)NC(=O)N1 (stereo unspecified)	56.9 µM	32 µg/mL (≈ 61.7 µM)	< 10%	88.7%		
CC1=C(C(=O)Nc2ccc([N+](=O)[O-])cc2)C(c2cn(-c3ccccc3)nc2-c2ccccc2)NC(=O)N1 (stereo unspecified)	35.5 µM	16 µg/mL (≈ 32.4 µM)	27.3%	-17.7%		
CC1=C(C(=O)Nc2ccccc2)C(c2cn(-c3ccccc3)nc2-c2ccccc2)NC(=O)N1 (stereo unspecified)	80.6 µM	32 µg/mL (≈ 71.2 µM)	< 10%	63.2%		
CC1=C(C(=O)Nc2ccccc2)C(c2cn(-c3ccccc3)nc2-c2ccc(Cl)cc2)NC(=O)N1 (stereo unspecified)	65.5 µM	2 µg/mL (≈ 4.13 µM)	19.6%	71.7%		
CC1=C(C(=O)Nc2ccc([N+](=O)[O-])cc2)C(c2cn(-c3ccccc3)nc2-c2ccccc2)NC(=S)N1 (stereo unspecified)	41.4 µM	32 µg/mL (≈ 62.7 µM)	48.4%	99.3%		
CC1=C(C(=O)Nc2ccc(Cl)cc2)C(c2cn(-c3ccccc3)nc2-c2ccccc2)NC(=S)N1 (stereo unspecified)	34.7 µM	8 µg/mL (≈ 16 µM)	48.6%	-12.8%		
CC1=C(C(=O)Nc2ccc(C)cc2)C(c2cn(-c3ccccc3)nc2-c2ccc(Cl)cc2)NC(=O)N1 (stereo unspecified)	69.7 µM	32 µg/mL (≈ 64.3 µM)	13.6%	70.4%		
COc1ccc(NC(=O)C2=C(C)NC(=S)NC2c2cn(-c3ccccc3)nc2-c2ccc(Cl)cc2)cc1 (stereo unspecified)	70 µM	16 µg/mL (≈ 30.2 µM)	< 10%	72%		
CC1=C(C(=O)Nc2ccc(C)cc2)C(c2cn(-c3ccccc3)nc2-c2ccccc2)NC(=S)N1 (stereo unspecified)	56.1 µM	16 µg/mL (≈ 33.4 µM)	19.7%	84.3%		
CC1=C(C(=O)Nc2ccc(C)cc2)C(c2cn(-c3ccccc3)nc2-c2ccc(Cl)cc2)NC(=S)N1 (stereo unspecified)	43.5 µM	2 µg/mL (≈ 3.89 µM)	63.7%	84.9%		
CCOC(=O)C1=C(C)NC(=O)NC1c1cn(-c2ccccc2)nc1-c1ccc(Cl)cc1 (stereo unspecified)	68.8 µM	0.25 µg/mL (≈ 0.572 µM)	17.1%	70.3%		
CC1=C(C(=O)Nc2ccccc2)C(c2cn(-c3ccccc3)nc2-c2ccc(Cl)cc2)NC(=S)N1 (stereo unspecified)	61.5 µM	32 µg/mL (≈ 64 µM)	24.2%	74.7%		
CC1=C(C(=O)Nc2ccc(C)cc2)C(c2cn(-c3ccccc3)nc2-c2ccccc2)NC(=O)N1 (stereo unspecified)	71.7 µM	32 µg/mL (≈ 69 µM)	11.9%	68.6%		
CC1=C(C(=O)Nc2ccccc2Cl)C(c2cn(-c3ccccc3)nc2-c2ccccc2)NC(=O)N1 (stereo unspecified)	66.6 µM	32 µg/mL (≈ 66.1 µM)	13.9%	72.2%		
CC1=C(C(=O)Nc2ccccc2)C(c2cn(-c3ccccc3)nc2-c2ccccc2)NC(=S)N1 (stereo unspecified)	88.2 µM	32 µg/mL (≈ 68.7 µM)	< 10%	57.4%		
CCOC(=O)C1=C(C)NC(=O)NC1c1cn(-c2ccccc2)nc1-c1ccccc1 (stereo unspecified)	60.8 µM	16 µg/mL (≈ 39.8 µM)	< 10%	86%		
COc1ccc(NC(=O)C2=C(C)NC(=S)NC2c2cn(-c3ccccc3)nc2-c2ccccc2)cc1 (stereo unspecified)	77.3 µM	8 µg/mL (≈ 16.1 µM)	< 10%	63.9%		
COc1ccc(NC(=O)C2=C(C)NC(=O)NC2c2cn(-c3ccccc3)nc2-c2ccc(Cl)cc2)cc1 (stereo unspecified)	69.7 µM	1 µg/mL (≈ 1.95 µM)	< 10%	72.1%		
CCOC(=O)C1=C(C)NC(=S)NC1c1cn(-c2ccccc2)nc1-c1ccc(Cl)cc1 (stereo unspecified)	33.2 µM	0.125 µg/mL (≈ 0.276 µM)	70.6%	99.2%	12%	4.1%
CC1=C(C(=O)Nc2ccccc2Cl)C(c2cn(-c3ccccc3)nc2-c2ccccc2)NC(=S)N1 (stereo unspecified)	68.8 µM	16 µg/mL (≈ 32 µM)	16.5%	68.5%		
